Test results taken from ChEMBL document CHEMBL2046324, “Synthesis and biological evaluation of 1-arylsulfonyl-5-(N-hydroxyacrylamide)indoles as potent histone deacetylase inhibitors with antitumor activity in vivo” (J Med Chem, 2012).
Converted amounts (≈) assume the structure as drawn.

Tests used:
[1] = tested on: A549; test: Antitumor activity against human A549 cells xenografted in nude mouse assessed as tumor growth inhibition at 200 mg/kg, po administered QD till end point; type: functional; details: read-out: GI
[2] = target: T1, Tubulin (Homo sapiens) (UniProt P68371+Q9H4B7+P0DPH7+P68366+Q13509+Q71U36+P04350+Q3ZCM7+P07437+P68363+Q9BQE3+Q6PEY2+Q13885+Q9BVA1+Q9BUF5); test: Inhibition of HDAC in human PC3 cells assessed as tubulin acetylation after 48 hrs by Western blot analysis; details: PC-3
[3] = target: T1, Tubulin (Homo sapiens); test: Inhibition of HDAC in human A549 cells assessed as tubulin acetylation after 48 hrs by Western blot analysis
[4] = Volume of distribution at steady state in Sprague-Dawley rat at 2 mg/kg, iv; type: ADME, organism-based; parameters: dose 2 mg/kg, route intravenous; details: in vivo, read-out: Vdss
In short: (§1)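 Male Sprague-Dawley rats (250–350 g, 8–10 weeks), three per group. Single 2 mg/kg iv bolus into the jugular vein in PEG400/DMSO (80:20, v/v), or 20 mg/kg orally in 1% carboxymethyl cellulose plus 0.5% Tween 80. Plasma was assayed by LC-MS/MS (MRM) and analysed noncompartmentally.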

[5] = Solubility of the compound in EtOH after 24 hrs by HPLC analysis; type: physicochemical
[6] = Half life in Sprague-Dawley rat at 20 mg/kg, po; type: ADME, organism-based; parameters: dose 20 mg/kg, route oral; details: in vivo; in short: as §1
[7] = tested on: A549; test: Antitumor activity against human A549 cells xenografted in nude mouse assessed as tumor growth inhibition at 100 mg/kg, po administered QD till end point; type: functional; details: read-out: GI
In short: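 A549 sc xenografts in female nude mice, seven per group, dosed po daily in 0.5% carboxymethyl cellulose (10 mL/kg) to a 1000 mm³ end point. Tumor volume was w²l/2. TGI was expressed as % T/C of tumor volumes, treated versus control, and compared with control by P value at the indicated days.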

[8] = Cmax in Sprague-Dawley rat at 20 mg/kg, po; type: ADME, organism-based; parameters: dose 20 mg/kg, route oral; details: in vivo; in short: as §1
[9] = tested on: A549; test: Antitumor activity against human A549 cells xenografted in nude mouse assessed as time to end point at 200 mg/kg, po administered QD till end point; type: functional
In short: (§2)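 At about 65 mm³ they were randomized, seven per group, and dosed po daily at 10 mL/kg in 0.5% carboxymethyl cellulose until a 1000 mm³ end point. Volume was w²l/2. TTE came from linear regression of log volume; TGD = T − C and %TGD = (T − C)/C × 100.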

[10] = tested on: Mus musculus; test: Toxicity in nude mouse bearing human A549 cells assessed as body weight change at 100 mg/kg, po QD; type: organism-based; parameters: dose 100 mg/kg, route oral; details: in vivo
In short: (§3)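 Nude mice bearing sc A549 xenografts were dosed po daily in 0.5% carboxymethyl cellulose at 10 mL/kg, scaled to body weight.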

[11] = Solubility of the compound in water after 24 hrs by HPLC analysis; type: physicochemical
[12] = target: CYP2D6 (Homo sapiens, UniProt P10635); test: Inhibition of CYP2D6 at 10 uM; type: ADME
[13] = tested on: A549; test: Antitumor activity against human A549 cells xenografted in nude mouse assessed as tumor growth delay at 100 mg/kg, po administered QD till end point; type: functional
[14] = tested on: A549; test: Antitumor activity against human A549 cells xenografted in nude mouse assessed as tumor growth delay at 200 mg/kg, po administered QD till end point; type: functional; in short: as §2
[15] = Clearance in Sprague-Dawley rat at 2 mg/kg, iv; type: ADME, organism-based; parameters: dose 2 mg/kg, route intravenous; details: in vivo; in short: as §1
[16] = target: T2, CYP1A2 (Homo sapiens, UniProt P05177); test: Inhibition of CYP1A2 at 10 uM; type: ADME
T2 sequence (P05177 whole entry): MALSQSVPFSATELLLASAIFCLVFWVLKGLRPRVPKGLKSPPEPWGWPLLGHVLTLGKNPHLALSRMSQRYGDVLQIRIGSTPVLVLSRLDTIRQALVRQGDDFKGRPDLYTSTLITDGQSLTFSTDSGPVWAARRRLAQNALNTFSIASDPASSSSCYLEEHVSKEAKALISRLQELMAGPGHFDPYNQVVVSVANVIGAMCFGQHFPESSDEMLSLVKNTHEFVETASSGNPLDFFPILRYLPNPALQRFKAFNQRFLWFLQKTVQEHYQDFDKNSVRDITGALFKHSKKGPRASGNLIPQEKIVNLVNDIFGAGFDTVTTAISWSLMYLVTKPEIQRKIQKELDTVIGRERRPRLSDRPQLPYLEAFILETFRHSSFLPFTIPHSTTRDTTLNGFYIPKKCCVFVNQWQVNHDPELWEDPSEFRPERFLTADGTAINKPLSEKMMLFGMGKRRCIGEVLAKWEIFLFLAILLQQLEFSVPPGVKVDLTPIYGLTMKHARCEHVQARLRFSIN

[17] = Oral bioavailability in Sprague-Dawley rat at 20 mg/kg; type: ADME, organism-based; details: in vivo; in short: as §1
[18] = target: CYP3A4 (Homo sapiens, UniProt P08684); test: Inhibition of CYP3A4 at 10 uM; type: ADME
[19] = tested on: A549; test: Antitumor activity against human A549 cells xenografted in po dosed nude mouse assessed as tumor growth delay administered QD till end point; type: functional, organism-based
[20] = target: CYP2E1 (Homo sapiens, UniProt P05181); test: Inhibition of CYP2E1 at 10 uM; type: ADME
[21] = AUC (0 to infinity) in Sprague-Dawley rat at 20 mg/kg, po; type: ADME, organism-based; parameters: time infinity, dose 20 mg/kg, route oral; details: plasma; in short: as §1
[22] = tested on: A549; test: Antitumor activity against human A549 cells xenografted in nude mouse assessed as time to end point at 100 mg/kg, po administered QD till end point; type: functional
[23] = target: CYP2C19 (Homo sapiens, UniProt P33261); test: Inhibition of CYP2C19 at 10 uM; type: ADME
[24] = tested on: PC-3; test: cells; type: functional; details: Homo sapiens, PC-3, 48 h
[25] = Half life in Sprague-Dawley rat at 2 mg/kg, iv; type: ADME, organism-based; parameters: dose 2 mg/kg, route intravenous; details: in vivo; in short: as §1
[26] = tested on: Mus musculus; test: Toxicity in nude mouse bearing human A549 cells assessed as body weight change at 200 mg/kg, po QD; type: organism-based; parameters: dose 200 mg/kg, route oral; details: in vivo; in short: as §3
[27] = tested on: Mus musculus; test: Toxicity in nude mouse bearing human A549 cells assessed as adverse effects at 100 mg/kg, po QD; type: organism-based; parameters: dose 100 mg/kg, route oral; details: in vivo
[28] = tested on: A549; test: Growth inhibition of human A549 cells after 48 hrs by SRB assay; type: functional; details: Homo sapiens, A549, 48 h
In short: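 A549 cells were grown in RPMI 1640 with 10% FBS and 2 mM glutamine at 37 °C in 5% CO₂, then seeded in medium with 5% FBS. A 24 h TCA-fixed plate gave T₀. Cells were exposed to compound or DMSO for 48 h, fixed with 10% TCA and stained with 0.4% SRB; bound dye was solubilized in 10 mM Tris and read at 515 nm. GI₅₀ was the concentration halving net protein increase. At least three independent experiments.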

[29] = AUC (0 to infinity) in Sprague-Dawley rat at 2 mg/kg, iv; type: ADME, organism-based; parameters: dose 2 mg/kg, route intravenous, time infinity; details: plasma; in short: as §1
[30] = tested on: Mus musculus; test: Toxicity in nude mouse bearing human A549 cells assessed as adverse effects at 200 mg/kg, po QD; type: organism-based; parameters: dose 200 mg/kg, route oral; details: in vivo
[31] = target: T3, CYP2C8 (Homo sapiens, UniProt P10632); test: Inhibition of CYP2C8 at 10 uM; type: ADME
T3 sequence (P10632 whole entry): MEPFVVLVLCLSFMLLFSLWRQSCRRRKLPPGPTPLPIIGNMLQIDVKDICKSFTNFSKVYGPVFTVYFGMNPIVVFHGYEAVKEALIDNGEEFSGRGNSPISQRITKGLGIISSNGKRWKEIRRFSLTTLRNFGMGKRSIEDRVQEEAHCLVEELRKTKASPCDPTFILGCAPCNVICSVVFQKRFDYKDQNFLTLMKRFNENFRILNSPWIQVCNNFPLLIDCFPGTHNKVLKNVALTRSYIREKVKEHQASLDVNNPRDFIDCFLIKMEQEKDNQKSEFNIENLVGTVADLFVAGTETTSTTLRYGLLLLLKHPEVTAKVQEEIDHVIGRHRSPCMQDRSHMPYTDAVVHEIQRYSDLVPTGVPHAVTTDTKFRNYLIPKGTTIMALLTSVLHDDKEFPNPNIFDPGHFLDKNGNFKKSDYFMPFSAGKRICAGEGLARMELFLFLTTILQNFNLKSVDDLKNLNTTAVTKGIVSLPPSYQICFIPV

[32] = target: CYP2C9 (Homo sapiens, UniProt P11712); test: Inhibition of CYP2C9 at 10 uM; type: ADME
[33] = tested on: MDA-MB-231; test: cells; type: functional; details: Homo sapiens, MDA-MB-231, 48 h
[34] = cells; type: functional, Hep 3B2; details: Homo sapiens, Hep3B, 48 h
[35] = Tmax in Sprague-Dawley rat at 20 mg/kg, po; type: ADME, organism-based; parameters: dose 20 mg/kg, route oral; details: in vivo; in short: as §1

Sequence of CYP3A4 (P08684 whole entry): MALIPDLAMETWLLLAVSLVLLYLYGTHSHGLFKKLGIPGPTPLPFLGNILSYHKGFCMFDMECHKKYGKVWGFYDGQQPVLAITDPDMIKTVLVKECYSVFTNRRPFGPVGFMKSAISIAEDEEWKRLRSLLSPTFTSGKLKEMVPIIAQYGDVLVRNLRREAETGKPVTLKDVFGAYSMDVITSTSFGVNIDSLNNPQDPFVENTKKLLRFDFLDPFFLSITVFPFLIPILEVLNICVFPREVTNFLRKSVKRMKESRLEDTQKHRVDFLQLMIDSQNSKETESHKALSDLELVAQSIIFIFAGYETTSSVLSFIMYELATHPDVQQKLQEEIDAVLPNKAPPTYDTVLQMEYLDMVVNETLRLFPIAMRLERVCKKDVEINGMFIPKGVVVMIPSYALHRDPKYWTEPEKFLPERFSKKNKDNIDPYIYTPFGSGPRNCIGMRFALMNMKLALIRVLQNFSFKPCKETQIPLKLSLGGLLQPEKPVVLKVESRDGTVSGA
Sequence of CYP2E1 (P05181 whole entry): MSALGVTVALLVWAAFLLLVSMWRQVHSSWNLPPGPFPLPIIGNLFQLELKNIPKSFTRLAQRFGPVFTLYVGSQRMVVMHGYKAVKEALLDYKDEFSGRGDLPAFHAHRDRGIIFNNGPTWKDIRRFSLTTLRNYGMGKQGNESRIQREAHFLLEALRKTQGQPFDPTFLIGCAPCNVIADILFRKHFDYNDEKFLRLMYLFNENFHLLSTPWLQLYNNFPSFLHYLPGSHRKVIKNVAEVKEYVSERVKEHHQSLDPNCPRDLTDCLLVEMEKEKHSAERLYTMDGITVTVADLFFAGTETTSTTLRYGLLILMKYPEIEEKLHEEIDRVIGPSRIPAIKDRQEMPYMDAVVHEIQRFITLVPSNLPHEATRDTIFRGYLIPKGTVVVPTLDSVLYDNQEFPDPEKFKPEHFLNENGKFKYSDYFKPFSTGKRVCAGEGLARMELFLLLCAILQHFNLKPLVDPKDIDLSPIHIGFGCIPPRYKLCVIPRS
Sequence of CYP2C9 (P11712 whole entry): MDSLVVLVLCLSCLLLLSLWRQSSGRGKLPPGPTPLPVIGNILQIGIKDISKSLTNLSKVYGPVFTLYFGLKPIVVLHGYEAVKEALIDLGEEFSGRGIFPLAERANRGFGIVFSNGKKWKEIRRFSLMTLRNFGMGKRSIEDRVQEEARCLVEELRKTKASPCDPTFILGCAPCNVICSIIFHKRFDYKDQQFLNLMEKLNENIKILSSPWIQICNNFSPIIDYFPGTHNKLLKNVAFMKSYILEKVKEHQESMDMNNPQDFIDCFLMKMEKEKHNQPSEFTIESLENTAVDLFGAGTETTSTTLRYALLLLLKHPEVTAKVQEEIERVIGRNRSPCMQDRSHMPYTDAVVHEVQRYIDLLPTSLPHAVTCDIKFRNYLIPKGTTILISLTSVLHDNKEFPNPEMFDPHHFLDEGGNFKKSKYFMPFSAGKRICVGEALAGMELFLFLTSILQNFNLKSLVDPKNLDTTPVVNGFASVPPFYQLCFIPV
Sequence of CYP2C19 (P33261 whole entry): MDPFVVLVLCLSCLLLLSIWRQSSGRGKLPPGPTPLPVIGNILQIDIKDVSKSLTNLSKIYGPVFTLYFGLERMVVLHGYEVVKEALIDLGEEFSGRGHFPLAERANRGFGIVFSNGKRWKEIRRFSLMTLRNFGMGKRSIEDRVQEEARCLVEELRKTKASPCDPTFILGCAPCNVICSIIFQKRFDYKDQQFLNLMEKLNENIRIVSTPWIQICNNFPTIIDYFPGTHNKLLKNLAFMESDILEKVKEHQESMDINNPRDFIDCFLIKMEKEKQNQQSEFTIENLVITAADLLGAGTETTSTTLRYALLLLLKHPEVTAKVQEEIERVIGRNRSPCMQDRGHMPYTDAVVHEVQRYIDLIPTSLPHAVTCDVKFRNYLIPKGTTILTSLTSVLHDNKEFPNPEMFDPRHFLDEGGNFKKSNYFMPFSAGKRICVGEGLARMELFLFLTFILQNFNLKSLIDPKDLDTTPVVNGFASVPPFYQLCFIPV
Sequence of CYP2D6 (P10635 whole entry): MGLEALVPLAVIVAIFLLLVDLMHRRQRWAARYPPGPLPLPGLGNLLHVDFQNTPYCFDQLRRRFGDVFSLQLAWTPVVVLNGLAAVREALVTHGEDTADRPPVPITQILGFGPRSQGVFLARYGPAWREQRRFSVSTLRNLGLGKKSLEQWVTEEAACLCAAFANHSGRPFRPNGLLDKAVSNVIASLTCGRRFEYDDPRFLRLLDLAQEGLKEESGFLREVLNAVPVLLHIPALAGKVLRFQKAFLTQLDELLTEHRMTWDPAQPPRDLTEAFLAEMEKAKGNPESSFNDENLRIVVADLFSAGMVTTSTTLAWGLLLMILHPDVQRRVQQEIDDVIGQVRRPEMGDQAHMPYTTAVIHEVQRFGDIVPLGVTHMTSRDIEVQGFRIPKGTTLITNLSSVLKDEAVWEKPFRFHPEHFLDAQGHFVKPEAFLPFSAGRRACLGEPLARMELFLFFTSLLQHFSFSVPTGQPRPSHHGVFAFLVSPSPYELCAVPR

Compound: O=C(/C=C/c1ccc2c(ccn2S(=O)(=O)c2ccccc2)c1)NO
- inhibition in vivo at 200 mg/kg [1]: 32.1%
- inhibition [2]: Dose-dependent effect
- inhibition [3]: Dose-dependent effect
- Vd [4]: 2.1 L/kg
- solubility at 24 h [5]: 939 µg/mL (≈ 2740 µM)
- half-life [6]: 5.5 h
- inhibition in vivo at 100 mg/kg [7]: 15%
- Cmax [8]: 217 ng/mL
- Time [9]: 39.8 days
- Activity [10]: Non-toxic
- solubility at 24 h [11]: < 1 µg/mL
- inhibition at 10 µM [12]: 31%
- Activity [13]: 34%
- Activity [14]: 47%
- clearance [15]: 35.5 mL/min/kg
- inhibition at 10 µM [16]: 51%
- bioavailability [17]: 10%
- inhibition at 10 µM [18]: 65%
- Activity [19]: Dose-dependent effect
- inhibition at 10 µM [20]: 22%
- AUC(0-inf) [21]: 916 ng·h/mL
- Time [22]: 36.2 days
- inhibition at 10 µM [23]: 78%
- GI50 [24]: 0.62 µM
- half-life [25]: 2.6 h
- Activity [26]: Non-toxic
- Activity [27]: Non-toxic
- GI50 [28]: 1.02 µM
- AUC(0-inf) [29]: 927 ng·h/mL
- Activity [30]: Non-toxic
- inhibition at 10 µM [31]: 78%
- inhibition at 10 µM [32]: 22%
- GI50 [33]: 0.48 µM
- GI50 [34]: 0.41 µM
- Tmax [35]: 1.7 h
